Screens: PubChem BioAssay, Broad Institute
INS-1E rescue: rescue of cytokine-induced death in INS-1E beta cells. INS-1E cytokine-induced death, ATP luminescence, 48 h; normalised: neutral wells 0, positive control 100. protection from cytokine-induced ATP loss, % at 10 µM. 0.1% of 20,000 active;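 active means mean replicate protection from cytokine-induced ATP loss at least 50% and at least 75% of replicates each reaching 50%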
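assay system = INS-1E rat insulinoma cells | amount = 8000 cells per well | medium = phenol-red-free RPMI with 5% fetal bovine serum | doses = one compound concentration, pin transfer | timing = 48 h cytokine plus compound treatment, 10 min reagent incubation | also added = IL-1β, TNF-α and IFN-γ cytokine mix | signal = CellTiter-Glo luminescence measuring cellular ATP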
T cruzi intra: intracellular Trypanosoma cruzi inhibition; 4.9% of 22,000 active; intracellular Trypanosoma cruzi in host cells, plate reader; activity score (inhibition), % at 5.01 µM; in the data active means activity score above about 55%;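 further: parasites and compound incubated about four days before reading; 0% = median of neutral control wells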
A1 apoptosis 2: compounds inhibiting A1, read as caspase activation. AID 2465. MEF A1-2A-BIM cells, caspase-Glo luminescence, 3 h; percent of clofoctol response, DMSO zero. 24,000 tested, under 10 active. caspase activation, % (test concentration not listed); in the data active means caspase activation above about 5.9%
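Test system – A1-2A-BIM-expressing MEF cells · Input – 2500 cells/well · Medium – RPMI-1640 growth medium with 10% FBS · Compound dosing – 50 nL pinned compound · Timing – 3 h compound exposure at 37 °C · Technique – Caspase-Glo luminescence (DEVD substrate) · Evaluation – Caspase-3/7 activity from luminescence increase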
Starred values were filed as active, the others as inactive; u = inconclusive; x = no result given. Many of the other results were omitted from the sample, so hits are more common in it than they were.

SMILES | INS-1E rescue | T cruzi intra | A1 apoptosis 2
C[C@@H]1CN([C@@H](C)CO)C(=O)c2cccc(NC(=O)c3ccncc3)c2O[C@H]1CN(C)Cc1ccc(Cl)c(Cl)c1 | 3 | 78* | 0
Cc1ccc(S(=O)(=O)Nc2ccc3c(c2)CC(=O)N([C@H](C)CO)C[C@@H](C)[C@H](CN(C)Cc2ccc(C(=O)Nc4ccccc4N)cc2)O3)cc1 | 7 | 49 | x
C[C@@H]1CN([C@@H](C)CO)C(=O)c2cccc(NC(=O)Nc3ccccc3)c2O[C@H]1CN(C)Cc1ccc(C(=O)Nc2ccccc2N)cc1 | 8 | 49 | 0
C[C@@H]1CN([C@@H](C)CO)C(=O)c2cccc(NC(=O)c3nc4ccccc4s3)c2O[C@@H]1CN(C)C(=O)Nc1ccc(F)cc1 | -4 | 7 | x
C[C@H]1CN([C@@H](C)CO)C(=O)c2cccc(NC(=O)c3ccncc3)c2O[C@H]1CN(C)Cc1ccc(Cl)c(Cl)c1 | -3 | 86* | 0
O=C(CCCCCCC(=O)Nc1ccccc1O)N/N=C/c1ccoc1 | 4 | -3 | x
C[C@@H]1CCCCO[C@@H](CN(C)Cc2ccc(C(F)(F)F)cc2)[C@@H](C)CN([C@H](C)CO)C(=O)c2cc(NC(=O)NC3CCCCC3)ccc2O1 | -22 | 65* | 0
O=C(CCCCC(=O)N/N=C/c1ccc([N+](=O)[O-])s1)NO | 1 | 52 | -1
COCCOC(=O)N1C(=O)[C@@]2(c3cc(C#Cc4ccc(OC)cc4)ccc31)[C@H](c1ccc(OCCO)cc1)N1[C@H](c3ccccc3)[C@H](c3ccccc3)OC(=O)[C@H]1[C@@H]2C(=O)NC[C@H](O)c1ccccc1 | x | x | 0
C[C@H](CO)N1C[C@H](C)[C@H](CN(C)S(=O)(=O)c2ccc(F)cc2)Oc2ccc(NC(=O)Nc3ccc(F)cc3)cc2CC1=O | -7 | 23 | -1
C[C@@H]1CN([C@H](C)CO)C(=O)c2cccc(NC(=O)Nc3ccc(C(F)(F)F)cc3)c2O[C@@H]1CN(C)C(=O)Nc1ccc2c(c1)OCO2 | -36 | 44 | 0
C[C@@H]1CN([C@H](C)CO)C(=O)c2cc(NC(=O)Nc3ccc(C(F)(F)F)cc3)ccc2O[C@H]1CN(C)S(=O)(=O)c1ccc(F)cc1 | -30 | 65* | -2
C[C@H](CO)N1C[C@H](C)[C@H](CN(C)Cc2ccc(Cl)c(Cl)c2)Oc2ccc(NS(=O)(=O)c3ccc(F)cc3)cc2CC1=O | 0 | 57* | x
C[C@@H]1CCCCO[C@@H](CN(C)Cc2ccc(C(F)(F)F)cc2)[C@@H](C)CN([C@H](C)CO)C(=O)c2cc(NS(=O)(=O)c3cccs3)ccc2O1 | -74 | 64* | x
C[C@H]1CN([C@@H](C)CO)C(=O)Cc2cc(NC(=O)Nc3ccc(C(F)(F)F)cc3)ccc2O[C@H]1CN(C)Cc1ccc(-c2ccccc2)cc1 | -79 | 54 | x
C[C@H](CO)N1C[C@H](C)[C@H](CN(C)Cc2ccc(Oc3ccccc3)cc2)Oc2ccc(NC(=O)Cc3ccccc3)cc2CC1=O | -41 | 54 | 1
C[C@H](CO)N1C[C@H](C)[C@@H](CN(C)S(=O)(=O)c2ccc(Cl)cc2)Oc2c(NC(=O)Nc3ccc(C(F)(F)F)cc3)cccc2C1=O | -29 | 33 | -1
C[C@H]1CN([C@@H](C)CO)C(=O)c2cccc(NS(=O)(=O)c3ccccc3)c2O[C@H]1CN(C)Cc1ccc(C(=O)Nc2ccccc2N)cc1 | -10 | 53 | -1
C[C@@H]1CN([C@@H](C)CO)C(=O)Cc2cc(NC(=O)Nc3ccc(C(F)(F)F)cc3)ccc2O[C@H]1CN(C)S(=O)(=O)c1ccc(Cl)cc1 | x | x | 1
C[C@H](CO)N1C[C@H](C)[C@H](CN(C)Cc2ccc(-c3ccccc3)cc2)Oc2ccc(NC(=O)Cc3ccccc3)cc2CC1=O | -18 | 47 | x
C[C@H]1CN([C@@H](C)CO)C(=O)Cc2cc(NC(=O)Nc3cccc4ccccc34)ccc2O[C@H]1CN(C)Cc1ccc(Cl)c(Cl)c1 | -11 | 35 | x
Cc1noc(C)c1S(=O)(=O)Nc1ccc2c(c1)C(=O)N([C@H](C)CO)C[C@H](C)[C@H](CN(C)Cc1ccc(Cl)c(Cl)c1)O2 | -15 | u | 0
CC1=C(C/C=N/NC(=O)c2cccc(C(=O)NO)c2)C(C)(C)CCC1 | -5 | 5 | -1
C[C@@H]1CCCCO[C@@H](CN(C)Cc2ccc(C(F)(F)F)cc2)[C@@H](C)CN([C@H](C)CO)C(=O)c2cc(NS(=O)(=O)c3ccc(Cl)cc3)ccc2O1 | -24 | 63* | x
COc1cc(Br)cc(/C=N/NC(=O)c2ccc(C(=O)NO)cc2)c1O | 32 | -10 | -3
SMILES | INS-1E rescue | T cruzi intra | A1 apoptosis 2
COC(=O)CCCCCCC(=O)N/N=C/c1ccccc1OCCO | 5 | -9 | 1
C[C@@H]1CN([C@H](C)CO)C(=O)c2cccc(NC(=O)Nc3cccc4ccccc34)c2O[C@@H]1CN(C)Cc1ccc(C(=O)Nc2ccccc2N)cc1 | x | x | 0
C[C@H](CO)N1C[C@H](C)[C@H](CN(C)C(=O)Nc2ccccc2)Oc2ncc(C#Cc3cccc(F)c3)cc2C1=O | -13 | 30 | 0
C[C@H]1CN([C@@H](C)CO)C(=O)c2cccc(NC(=O)c3ccncc3)c2O[C@H]1CN(C)C(=O)NC1CCCCC1 | 1 | 71* | 2
C[C@@H]1CN([C@H](C)CO)C(=O)Cc2cc(NS(=O)(=O)c3ccccc3)ccc2O[C@@H]1CN(C)Cc1ccc(Oc2ccccc2)cc1 | -23 | 71* | -1
Cc1ccc(S(=O)(=O)Nc2ccc3c(c2)C(=O)N([C@H](C)CO)C[C@@H](C)[C@@H](CN(C)Cc2ccc(-c4ccccc4)cc2)O3)cc1 | -20 | 30 | 3
O=C(NO)c1cccc(C(=O)N/N=C/c2ccc(OCc3ccccc3)cc2O)c1 | -94 | 21 | 1
Cc1noc(C)c1S(=O)(=O)Nc1ccc2c(c1)CC(=O)N([C@H](C)CO)C[C@@H](C)[C@@H](CN(C)Cc1ccc(C(F)(F)F)cc1)O2 | -37 | 69* | 1
O=C(N/N=C/c1ccccc1)c1ccccc1O | 15 | -28 | -5
C[C@H]1CN([C@@H](C)CO)C(=O)Cc2cc(NC(=O)C3CCCCC3)ccc2O[C@@H]1CN(C)Cc1ccc(-c2ccccc2)cc1 | -39 | 60* | x
C[C@H](CO)N1C[C@H](C)[C@H](CN(C)Cc2ccc3c(c2)OCO3)Oc2c(NC(=O)c3nc4ccccc4s3)cccc2C1=O | -22 | 77* | 0
C=CC[C@H](OC(=O)Nc1ccc(OC)cc1)c1ccc(OCCO)cc1 | x | x | -5
C[C@H](CO)N1C[C@H](C)[C@H](CN(C)CC2CCCCC2)Oc2c(NC(=O)CCCCCC(=O)Nc3ccccc3N)cccc2C1=O | 6 | 39 | -1
C[C@H](CO)N1C[C@H](C)[C@H](CN(C)S(=O)(=O)c2ccc(F)cc2)Oc2ncc(C#Cc3ccc(F)cc3)cc2C1=O | x | 66* | -1
O=C(NO)c1ccc(C(=O)N/N=C/c2ccc(-c3ccccc3)c(F)c2)cc1 | x | x | -1
COc1ccc(C#Cc2ccc3c(c2)[C@]2(C(=O)N3)[C@H](C(=O)O)[C@H]3C(=O)O[C@H](c4ccccc4)[C@H](c4ccccc4)N3[C@@H]2c2ccccc2OCCO)cc1 | x | x | -1
O=C(N/N=C/c1cc(Cl)cc(Cl)c1O)c1ccccc1O | -115 | 73* | -10
COc1ccc(NC(=O)Nc2ccc3c(c2)CC(=O)N([C@H](C)CO)C[C@@H](C)[C@H](CN(C)Cc2ccc(C(F)(F)F)cc2)O3)cc1 | -43 | u | 0
COc1ccc(NC(=O)Nc2cccc3c2O[C@H](CN(C)Cc2ccc(C(F)(F)F)cc2)[C@@H](C)CN([C@H](C)CO)C3=O)cc1 | -13 | -3 | x
O=C(CCCCCCC(=O)N/N=C/c1cccnc1Br)NO | x | x | 1
O=C(N/N=C/c1ccc(S(=O)(=O)O)o1)c1ccccn1 | -11 | -17 | x
O=C(N/N=C/c1ccc(O)c(O)c1O)c1ccccc1O | -19 | 57* | -5
Cc1ccc(S(=O)(=O)Nc2ccc3c(c2)C(=O)N([C@H](C)CO)C[C@H](C)[C@H](CN(C)C(=O)Nc2ccc(C(F)(F)F)cc2)O3)cc1 | x | -2 | 1
O=C(NO)c1ccc(C(=O)N/N=C/c2ccc(CO)o2)cc1 | 9 | -12 | 1
COc1ccc(NC(=O)Nc2ccc3c(c2)CC(=O)N([C@H](C)CO)C[C@H](C)[C@@H](CN(C)Cc2ccc(C(F)(F)F)cc2)O3)cc1 | x | x | 1
